This passage reports Activity results from ChEMBL document CHEMBL3352626, “Synthesis and biological evaluation of novel oxindole-based RTK inhibitors as anti-cancer agents” (Bioorg Med Chem, 2014).

Assay [1] can be described thus: Antiproliferative activity against human PM8910 cells at 10 uM after 72 hrs by MTS assay. The format is functional.
A short description of assay [2]: Antiproliferative activity against human HCC827 cells at 10 uM after 72 hrs by MTS assay. The class given is functional.
Assay [3] can be described thus: Antiproliferative activity against human SKBR3 cells at 10 uM after 72 hrs by MTS assay. The format is functional, SK-BR-3. In outline: (§1)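 Single-concentration screen. Cells at 4 × 10^4 cells/ml, seeded and incubated overnight, then given 10 µM compound in DMSO for 72 h (37 °C, 5% CO2), with DMSO-only controls. MTS added for 4 h and A490 read. Percent inhibition = (1 − OD490 treated/OD490 control) × 100, from triplicate experiments.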
A general note: Tetrazolium dyes change colour on reduction, which living cells bring about.

The subject of another assay is NCI-H1975. The assay is described as follows: Antiproliferative activity against human NCI-H1975 cells at 10 uM after 72 hrs by MTS assay. The class given is functional. In outline:
as §1

The subject of another assay is U-251. The assay is described as follows: Antiproliferative activity against human U251 cells at 10 uM after 72 hrs by MTS assay. The class given is functional. The method in brief: as §1
The next assay concerns A549. The assay is described as follows: Antiproliferative activity against human A549 cells at 10 uM after 72 hrs by MTS assay. The format is functional.
Assay [4] in a line: Antiproliferative activity against human SGC7901 cells at 10 uM after 72 hrs by MTS assay. The format is functional, SGC-7901.
A short description of assay [5]: Antiproliferative activity against human Bel7402 cells at 10 uM after 72 hrs by MTS assay. The format is functional, Bel-7402.
Assay [6] in a line: Antiproliferative activity against human H460 cells at 10 uM after 72 hrs by MTS assay. The class given is functional, NCI-H460.

Consider `O=C1Nc2ncccc2/C1=C/c1ncc[nH]1`, for which the Activity in [1] is reported as 0.71%; in assay [2], -5.39%; in assay [3], -0.35%; in the assay on NCI-H1975, 22.81%; in the assay with U-251 it was -2.99%; with A549, 6.76%. In addition, the Activity in [4] is 12.69%; in assay [5], 3.18%; in assay [6], 13.74%.
On to `O=C1Nc2ccc(Cl)cc2/C1=C/c1c[nH]c2ncccc12`, for which the Activity in [1] stood at 29.28%; in assay [2], 25.9%; in assay [3] it was 10.07%; in the assay on NCI-H1975, 48.72%; in the assay with U-251, 5.49%; in the assay on A549, 34.13%. The results for the Activity in assay [4], in assay [5] and in [6] were 31.4%, 34.51% and 48.99%, respectively.
For `Cn1cc(/C=C2/C(=O)Nc3ncccc32)c2ccccc21`, the Activity in [1] is on record as 22.23%; in [2], 37.21%; in [3], 8.29%; in the assay on NCI-H1975, 38.04%; with U-251 it was -0.65%; in the assay on A549 it was 11.36%. Besides, the Activity in assay [4] is recorded as 22.39%; in assay [5], 24.47%; in [6], 19.17%.
In the case of `O=C1Nc2ccc(Cl)cc2/C1=N/c1ccc2cc[nH]c2c1`, the Activity in [1] is reported as 11.93%; in assay [2], 24.95%; in assay [3], 14.03%; in the assay on NCI-H1975 it was 47.6%; with U-251, -5.47%; in the assay on A549, 10.2%. In addition, the Activity in assay [4] is given as -0.27%; in assay [5], 5.59%; in assay [6] it was 17.08%.
For the compound `COc1cc(OC)c(/C=C2\C(=O)Nc3ncccc32)c(OC)c1`, the Activity in assay [1] worked out at 41.21%; in [2], 17.03%; in assay [3] it was 2.1%; in the assay on NCI-H1975, 66.49%; with U-251, 7.46%; in the assay with A549 it was 39.96%. Also, the Activity in [4] came to 35.63%; in [5], 40.41%; in assay [6], 53.98%.
As to `O=C1Nc2ccc(Cl)cc2/C1=N/c1ccc2[nH]ccc2c1`, the Activity in assay [1] is 10.94%; in [2], 20.17%; in [3] it was 11.83%; in the assay with NCI-H1975, 21.92%; in the assay with U-251, 26.95%; with A549 it was -10.32%. The Activity in assay [4] came out at 12.49%; in assay [5] it was 13.44%; in assay [6] it was 9.99%.
Consider `Cc1cc2cc(/N=C3\C(=O)Nc4ccc(Cl)cc43)ccc2[nH]1`, for which the Activity in assay [1] is 12.97%; in assay [2] it was 23.12%; in [3], 9.84%; with NCI-H1975 it was 26.35%; in the assay on U-251, 7.94%; in the assay on A549, 7.35%. Also, the Activity in assay [4] is given as 7.05%; in [5], 6.73%; in assay [6], 8.51%.
In the case of `CCOC(=O)c1ccc(/N=C2\C(=O)Nc3ccc(Cl)cc32)c(Nc2cc(OC)cc(OC)c2)c1`, the Activity came to 42.24% in assay [1]; 41.43% in assay [2]; 41.17% in assay [3]; 65.83% with NCI-H1975; 7.98% in the assay with U-251; 32.9% in the assay on A549. Besides, the Activity worked out at 64.74% in assay [4], 28.63% in [5] and 57.08% in assay [6].
Consider `O=C1Nc2ccc(Cl)cc2/C1=N/c1ccc2ncccc2c1`, for which the Activity in assay [1] was 17.04%; in assay [2] it was 36.53%; in [3], 24.97%; with NCI-H1975, 48.22%; in the assay with U-251, -1.16%; with A549, 33.82%. Also, the Activity stood at 11.48% in assay [4], 0.92% in assay [5] and 24.3% in [6].
Regarding `O=C1Nc2ccccc2/C1=C/c1ccc(N2CCN(C(=O)c3ccccc3)CC2)cc1`, the Activity worked out at 40.43% in assay [1]; 53.47% in [2]; 27.26% in assay [3]; 42.39% in the assay on NCI-H1975; 11.33% with U-251; 23.47% in the assay with A549. Further, the Activity in assay [4] came to 23.7%; in assay [5] it was 30.87%; in assay [6], 35.67%.
Take `O=C1Nc2ccccc2/C1=C/c1ccc(N2CCOCC2)cc1`: the Activity was found to be 14.19% in assay [1]; 34.26% in assay [2]; 11.93% in [3]; 28.96% with NCI-H1975; 1.92% with U-251; 37.09% with A549. For the same compound, the Activity in assay [4] amounted to 17.89%; in assay [5], 23.53%; in assay [6] it was 26.56%.
With `CCn1c2ccccc2c2cc(/N=C3/C(=O)Nc4ccc(Cl)cc43)ccc21`, the Activity in assay [1] was 24.55%; in [2], 37.81%; in assay [3], 20.02%; with NCI-H1975 it was 59.78%; in the assay with U-251, 8.03%; in the assay on A549, 26.46%. Besides, the results for the Activity in assay [4], in assay [5] and in assay [6] were 15.22%, 16.52% and 30.28%, respectively.
On to `C=CC(=O)N1CCN(c2ccc(/C=C3\C(=O)Nc4ncccc43)cc2)CC1`, for which the Activity in assay [1] amounted to 19.94%; in assay [2], 22.4%; in assay [3] it was 13.65%; with NCI-H1975, 35.6%; with U-251, 12.58%; in the assay with A549 it was 25.1%. Besides, the Activity in assay [4] was 6.35%; in assay [5] it was 12.29%; in [6], 7.69%.
As for `O=C1Nc2ncccc2/C1=C/c1c[nH]c2ccccc12`, the Activity in assay [1] is given as 3.22%; in assay [2] it was 7.27%; in assay [3], 2.64%; with NCI-H1975, 13.11%; in the assay on U-251, 0.83%; in the assay on A549, 5.4%. Also, the Activity in [4] is reported as 24.68%; in assay [5], 18.98%; in assay [6], 7.2%.
As for `Nc1nc(N2CCOCC2)ccc1/N=C1\C(=O)Nc2ccc(Cl)cc21`, the Activity in assay [1] is listed as 26.03%; in assay [2], 33.66%; in assay [3], 17.97%; in the assay with NCI-H1975, 56.34%; with U-251, -0.07%; in the assay on A549, 34.07%. For the same compound, the Activity worked out at 18.63% in assay [4], 18.8% in [5] and 37.48% in assay [6].
In the case of `O=C1Nc2ccc(Cl)cc2/C1=N/NC(=O)c1ccc(N2CCOCC2)c([N+](=O)[O-])c1`, the Activity is recorded as 8.98% in [1]; 3.85% in assay [2]; 11.88% in [3]; 17.93% in the assay on NCI-H1975; -8.37% with U-251; 7.93% with A549. For the same compound, the results for the Activity in assay [4], in [5] and in assay [6] were 0.54%, 0.27% and 7.06%, respectively.
